Measurements: ChEMBL document CHEMBL3785029, “Synthesis and Characterization of Fatty Acid Conjugates of Niacin and Salicylic Acid” (J Med Chem, 2016)
Activity calls are given as the source filed them. No cut-off for these calls is given here.

How the values were obtained:
[1] = molecular target: T1, Sterol regulatory element-binding protein 2 (Homo sapiens) (UniProt Q12772); experiment: Induction of SREBP2 maturation in human HepG2 cells at 10 uM after overnight incubation by immunoblot analysis; assay type: cell-based
T1 sequence (whole entry): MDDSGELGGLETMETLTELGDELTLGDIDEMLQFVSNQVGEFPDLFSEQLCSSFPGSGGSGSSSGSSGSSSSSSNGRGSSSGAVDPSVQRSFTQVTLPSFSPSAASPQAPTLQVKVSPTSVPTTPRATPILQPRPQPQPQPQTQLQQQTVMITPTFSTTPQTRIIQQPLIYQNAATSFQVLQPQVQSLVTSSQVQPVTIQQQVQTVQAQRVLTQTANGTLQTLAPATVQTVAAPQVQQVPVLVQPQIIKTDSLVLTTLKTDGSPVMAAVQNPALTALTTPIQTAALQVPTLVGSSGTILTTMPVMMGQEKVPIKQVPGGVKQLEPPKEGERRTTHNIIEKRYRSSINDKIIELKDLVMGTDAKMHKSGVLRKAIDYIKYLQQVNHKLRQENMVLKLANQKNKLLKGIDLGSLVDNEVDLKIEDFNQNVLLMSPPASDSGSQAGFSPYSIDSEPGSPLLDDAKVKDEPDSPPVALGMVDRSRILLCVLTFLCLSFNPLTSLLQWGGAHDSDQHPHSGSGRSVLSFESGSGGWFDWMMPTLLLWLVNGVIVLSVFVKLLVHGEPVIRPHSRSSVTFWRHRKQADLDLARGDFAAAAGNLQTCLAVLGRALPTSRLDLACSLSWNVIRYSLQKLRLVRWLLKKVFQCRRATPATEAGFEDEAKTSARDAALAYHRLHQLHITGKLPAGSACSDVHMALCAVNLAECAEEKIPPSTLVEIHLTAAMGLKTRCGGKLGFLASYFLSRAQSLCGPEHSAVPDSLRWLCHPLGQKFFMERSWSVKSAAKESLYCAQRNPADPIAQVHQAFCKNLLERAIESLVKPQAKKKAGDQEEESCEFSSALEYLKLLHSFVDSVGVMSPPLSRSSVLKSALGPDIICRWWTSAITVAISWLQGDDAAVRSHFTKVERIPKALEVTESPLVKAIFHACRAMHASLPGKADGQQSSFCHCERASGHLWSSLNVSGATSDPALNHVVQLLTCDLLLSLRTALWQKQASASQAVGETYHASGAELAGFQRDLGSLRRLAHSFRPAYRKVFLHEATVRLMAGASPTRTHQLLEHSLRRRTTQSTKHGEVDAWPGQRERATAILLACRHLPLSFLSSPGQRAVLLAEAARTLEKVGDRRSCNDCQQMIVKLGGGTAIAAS
Summary of the method: (§1)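 Human HepG2 cells were incubated with test agents, including 10 µM atorvastatin alone or combined with conjugate. The mature form of SREBP-2 protein was then assessed.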

[2] = tested on: Plasma; experiment: Drug level in Sprague-Dawley rat plasma treated with N-(2-(4Z,7Z,10Z,13Z,16Z,19Z)-docosa-4,7,10,13,16,19-hexaenamidoethyl)-2-hydroxybenzamide at 300 mg/kg, po measured up to 24 hrs post dose; assay type: ADME, organism-based; conditions: in vivo
Summary of the method: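 Single oral dose of 300 mg/kg to Sprague Dawley rats. Plasma collected at 0, 0.5, 1, 2, 4, 8 and 24 hr. Analytes were the parent, the salicylate-linker and linker-DHA metabolites, salicylic acid and salicyluric acid; Cmax and AUClast derived.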

[3] = tested on: Rattus norvegicus; experiment: Cmax in jugular vein cannulated Sprague-Dawley rat assessed nicotinuric acid at 30 mg/kg, po measured up to 140 mins; assay type: ADME, organism-based; parameters: dose 30 mg/kg, route oral; conditions: in vivo
Summary of the method: (§2)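 Sprague Dawley rats surgically fitted with indwelling jugular vein and portal vein cannulas; oral dosing, then serial blood draws from both portal and jugular veins at 10, 20, 40 min and 1, 2, 4, 6 hr post dose; plasma analysed for parent and metabolites by LC/MS/MS.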

[4] = tested on: Liver; experiment: Drug uptake in Sprague-Dawley rat liver at 100 mg/kg, po qd for 3 days measured 4 hrs post last dose; assay type: ADME, organism-based; conditions: in vivo
Summary of the method: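 Sprague Dawley rats (n = 6) dosed 100 mg/kg once daily for 3 days; plasma and tissues collected four hours after the last dose and analysed for parent compound and metabolites.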

[5] = Cmax in jugular vein cannulated Sprague-Dawley rat at 30 mg/kg, po measured up to 140 mins; assay type: ADME, organism-based; parameters: dose 30 mg/kg, route oral; conditions: jugular vein blood; summary of the method: as §2
[6] = tested on: Rattus norvegicus; experiment: Cmax in jugular vein cannulated Sprague-Dawley rat assessed as N-(2-(methylamino)ethyl)nicotinamide at 30 mg/kg, po measured up to 140 mins; assay type: ADME, organism-based; parameters: dose 30 mg/kg, route oral; conditions: in vivo, BLD = below limit of detection; summary of the method: as §2
[7] = tested on: Rattus norvegicus; experiment: Cmax in portal vein cannulated Sprague-Dawley rat assessed nicotinuric acid at 30 mg/kg, po measured up to 140 mins; assay type: ADME, organism-based; parameters: dose 30 mg/kg, route oral; conditions: in vivo; summary of the method: as §2
[8] = tested on: Rattus norvegicus; experiment: Cmax in portal vein cannulated Sprague-Dawley rat assessed as N-(2-(methylamino)ethyl)nicotinamide at 30 mg/kg, po measured up to 140 mins; assay type: ADME, organism-based; parameters: dose 30 mg/kg, route oral; conditions: in vivo, BLD = below limit of detection; summary of the method: as §2
[9] = Cmax in portal vein cannulated Sprague-Dawley rat at 30 mg/kg, po measured up to 140 mins; assay type: ADME, organism-based; parameters: dose 30 mg/kg, route oral; conditions: portal vein blood; summary of the method: as §2
[10] = Drug uptake in lysosomes of CellLight ER-RFP/BacMam 2-treated human HuH7 cells at 25 uM after 30 mins by DAPI staining-based confocal microscopy; assay type: ADME, cell-based, Lysosome; conditions: huh-7, 0.5 h
Summary of the method: (§3)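 HuH-7 hepatocellular carcinoma cells were plated overnight in DMEM with 10% FBS. They were transduced for 48 h with BacMam CellLight ER-RFP or Late Endosomes-RFP organelle markers. Cells were then exposed for 30 min to fluorescent cis-parinaric acid conjugate in DMEM at 25 µM. They were fixed in 4% paraformaldehyde for 2 min at 37 °C, washed with PBS, mounted with anti-fade DAPI and imaged by confocal microscopy at 63X.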

[11] = Drug uptake in endoplasmic reticulum of CellLight ER-RFP/BacMam 2-treated human HuH7 cells at 25 uM after 30 mins by DAPI staining-based confocal microscopy; assay type: ADME, cell-based; conditions: huh-7, 0.5 h
Summary of the method: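 HuH-7 cells were plated overnight in 10% FBS DMEM and transduced with CellLight ER-RFP BacMam 2.0 for 48 h. They were then exposed to fluorescent conjugate at 25 µM in DMEM for 30 min, fixed in 4% paraformaldehyde for 2 min at 37 °C and washed with PBS. Imaging was by confocal microscopy with a 63X lens.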

[12] = Drug uptake in endoplasmic reticulum of CellLight ER-RFP-treated human HuH7 cells at 25 uM after 30 mins by DAPI staining-based confocal microscopy in presence of endocytosis inhibitor dynasore; assay type: ADME, cell-based; conditions: huh-7, 0.5 h
Summary of the method: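 HuH-7 cells were transduced with CellLight ER-RFP BacMam 2.0 for 48 h and pretreated with 80 µM dynasore. They were then exposed to compound for 30 min, fixed in 4% formaldehyde for 2 min at 37 °C and mounted with anti-fade DAPI. Imaging was by confocal microscopy with a 63X lens.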

[13] = in vivo; conditions: Sprague-Dawley, rat, po, 30 mg/kg
[14] = molecular target: T1, Sterol regulatory element-binding protein 2 (Homo sapiens); conditions: HepG2, 10 uM
[15] = molecular target: T1, Sterol regulatory element-binding protein 2 (Homo sapiens); experiment: Inhibition of SREBP2 maturation in human HepG2 cells at 50 uM after overnight incubation by immunoblot analysis; assay type: cell-based; summary of the method: as §1
[16] = AUClast in Sprague-Dawley rat at 30 mg/kg, po administered as single dose measured up to 6 hrs post dose by LC/MS/MS analysis; conditions: in vivo
[17] = molecular target: T2, Fatty-acid amide hydrolase 1 (Homo sapiens, UniProt O00519); experiment: Drug metabolism in human HepG2 cells assessed as FAAH-mediated compound hydrolysis by measuring level of deuterium-labelled EPA-d5 released at 50 uM by LC/MS-MS analysis; assay type: ADME, cell-based; conditions: hepg2, 50 µM, TDE = time-dependent effect
T2 sequence (O00519 whole entry): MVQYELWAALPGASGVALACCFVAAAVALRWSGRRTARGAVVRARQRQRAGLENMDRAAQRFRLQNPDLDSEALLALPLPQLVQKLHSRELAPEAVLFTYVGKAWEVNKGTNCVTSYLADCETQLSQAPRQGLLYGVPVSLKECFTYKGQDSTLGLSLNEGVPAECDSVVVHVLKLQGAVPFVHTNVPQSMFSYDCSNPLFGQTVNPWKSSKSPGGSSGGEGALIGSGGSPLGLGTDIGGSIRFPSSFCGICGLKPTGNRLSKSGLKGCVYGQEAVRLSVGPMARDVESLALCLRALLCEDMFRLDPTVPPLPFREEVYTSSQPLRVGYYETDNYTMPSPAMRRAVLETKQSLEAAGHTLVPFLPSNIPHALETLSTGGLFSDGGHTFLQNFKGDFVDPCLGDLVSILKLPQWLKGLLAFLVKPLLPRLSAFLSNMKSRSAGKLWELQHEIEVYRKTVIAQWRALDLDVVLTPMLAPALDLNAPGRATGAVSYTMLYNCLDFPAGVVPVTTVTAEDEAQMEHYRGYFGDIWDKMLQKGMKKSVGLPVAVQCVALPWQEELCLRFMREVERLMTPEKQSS

[18] = tested on: Rattus norvegicus; experiment: Cmax in jugular vein cannulated Sprague-Dawley rat assessed as (S)-N-(pyrrolidin-3-yl)nicotinamide at 30 mg/kg, po measured up to 140 mins; assay type: ADME, organism-based; parameters: dose 30 mg/kg, route oral; conditions: in vivo; summary of the method: as §2
[19] = tested on: Rattus norvegicus; experiment: Cmax in portal vein cannulated Sprague-Dawley rat assessed as (S)-N-(pyrrolidin-3-yl)nicotinamide at 30 mg/kg, po measured up to 140 mins; assay type: ADME, organism-based; parameters: dose 30 mg/kg, route oral; conditions: in vivo; summary of the method: as §2
[20] = molecular target: T1, Sterol regulatory element-binding protein 2 (Homo sapiens); experiment: Inhibition of SREBP2 in human HepG2 cells assessed as reduction of PCSK9 secretion at 50 uM after 16 hrs by ELISA; assay type: cell-based
Summary of the method: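 Human HepG2 cells were treated in culture. Secreted PCSK9 in the culture supernatant was quantified with a human-specific PCSK9 ELISA.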

[21] = species: Mus musculus; conditions: 3.2 mM
[22] = species: Mus musculus; experiment: Inhibition of NFkappaB in mouse RAW 264.7 cells at 78.7 uM preincubated for 2 hrs followed by LPS addition for 3 hrs by luciferase reporter gene assay relative to control; assay type: cell-based
[23] = Drug uptake in lysosomes of human HuH7 cells at 25 uM after 30 mins by LysoTracker/DAPI staining-based confocal microscopy; assay type: ADME, cell-based, Lysosome; conditions: huh-7, 0.5 h
[24] = Drug uptake in endoplasmic reticulum of human HuH7 cells at 25 uM after 30 mins by LysoTracker/DAPI staining-based confocal microscopy; assay type: ADME, cell-based; conditions: huh-7, 0.5 h; summary of the method: as §3

In the case of `CC(C)c1c(C(=O)Nc2ccccc2)c(-c2ccccc2)c(-c2ccc(F)cc2)n1CC[C@@H](O)C[C@@H](O)CC(=O)O`, the Activity [1] is reported as “Active”.
With `O=C(O)CNC(=O)c1ccccc1O` [SALICYLURIC ACID] the Drug metabolism [2] was “metabolite_detected”.
With `CC/C=C\C/C=C\C/C=C\C/C=C\C/C=C\CCCC(=O)N(C)CCNC(=O)c1cccnc1` the Cmax [3] was 28 ng/mL, the Drug uptake [4] was “Active” and the Cmax [5] was 400 ng/mL. For the same molecule, the Cmax [6] was “BLD”, the Cmax [7] was 11 ng/mL and the Cmax [8] was “BLD”. It also gave a Cmax [9] of 5060 ng/mL.
For `NCCNC(=O)c1ccccc1O`, the Drug metabolism [2] was “metabolite_detected”.
In the case of `CC\C=C/C=C/C=C/C=C\CCCCCCCC(=O)NCCNC(=O)c1cccnc1`, the Drug uptake [10] is reported as “Not Active”, the Drug uptake [11] is reported as “Active” and the Drug uptake [12] is reported as “Not Active”.
In the case of `O=C(O)c1cccnc1` [NIACIN], the Cmax at 6 h [13] is reported as 7470 ng/mL, the inhibition [14] is reported as “inactive” and the inhibition [15] is reported as “inactive”. For the same molecule, the AUC(0-t) at 6 h [16] was 6980 ng·h/mL.
With `[2H]C([2H])([2H])C([2H])([2H])/C=C\C/C=C\C/C=C\C/C=C\C/C=C\CCCC(=O)NCCNC(=O)c1cccnc1` the Drug metabolism [17] was “tde”.
Molecule `CC/C=C\C/C=C\C/C=C\C/C=C\C/C=C\CCCC(=O)N1CCC(NC(=O)c2cccnc2)C1` (single isomer, unassigned) has a Cmax [3] of 11 ng/mL, a Cmax [18] of 35 ng/mL and a Cmax [19] of 73 ng/mL. It also gave a Cmax [5] of 564 ng/mL, a Cmax [7] of 13 ng/mL and a Cmax [9] of 5320 ng/mL.
With `CC/C=C\C/C=C\C/C=C\C/C=C\C/C=C\CCCC(=O)O` the inhibition [20] was “inactive” and the inhibition [15] was “inactive”.
For `CC\C=C/C=C/C=C/C=C\CCCCCCCC(=O)NCCNC(=O)c1ccccc1O`, the Drug uptake [11] was “Active”.
In the case of `O=C(O)c1ccccc1O` [SALICYLIC ACID], the Drug metabolism [2] is reported as “metabolite_detected” and the inhibition [21] is reported as “Active”.
For `CC/C=C\C/C=C\C/C=C\C/C=C\C/C=C\C/C=C\CCC(=O)O`, the inhibition [22] was “Active”.
With `CC\C=C/C=C/C=C/C=C\CCCCCCCC(=O)O` the Drug uptake [23] was “Not Active” and the Drug uptake [24] was “Not Active”.
